Data from ChEMBL document CHEMBL4732106, “Paracetamol analogues conjugated by FAAH induce TRPV1-mediated antinociception without causing acute liver toxicity” (Eur J Med Chem, 2021).
pEC50: −log10 of the molar value. Active and inactive are the calls of the source. No cut-off for these calls is given here.

Key:
[1] = molecular target: T1, Transient receptor potential cation channel subfamily V member 1 (Rattus norvegicus, UniProt O35433); experiment: Agonist activity at TRPV1 in rat isolated mesenteric arteries assessed as vasorelaxation of phenylephrine-induced contraction; format: tissue-based, Artery
Procedure, shortened: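 Indomethacin 10 μM and Nω-nitro-L-arginine 100 μM were present throughout. Segments were precontracted with phenylephrine and exposed to conjugate concentrations. pEC₅₀ taken at half-maximal relaxation; mean ± SEM, n = animals.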

[2] = molecular target: T2, Fatty-acid amide hydrolase 1 (Mus musculus, UniProt O08914); experiment: Substrate activity at FAAH in FAAH+/+ mouse brain assessed as N-arachidonoyl conjugate level per g protein at 0.1 mM measured after 20 mins by LC-MS/MS analysis; format: ADME, tissue-based; details: 100 µM
T2 sequence (O08914 whole entry): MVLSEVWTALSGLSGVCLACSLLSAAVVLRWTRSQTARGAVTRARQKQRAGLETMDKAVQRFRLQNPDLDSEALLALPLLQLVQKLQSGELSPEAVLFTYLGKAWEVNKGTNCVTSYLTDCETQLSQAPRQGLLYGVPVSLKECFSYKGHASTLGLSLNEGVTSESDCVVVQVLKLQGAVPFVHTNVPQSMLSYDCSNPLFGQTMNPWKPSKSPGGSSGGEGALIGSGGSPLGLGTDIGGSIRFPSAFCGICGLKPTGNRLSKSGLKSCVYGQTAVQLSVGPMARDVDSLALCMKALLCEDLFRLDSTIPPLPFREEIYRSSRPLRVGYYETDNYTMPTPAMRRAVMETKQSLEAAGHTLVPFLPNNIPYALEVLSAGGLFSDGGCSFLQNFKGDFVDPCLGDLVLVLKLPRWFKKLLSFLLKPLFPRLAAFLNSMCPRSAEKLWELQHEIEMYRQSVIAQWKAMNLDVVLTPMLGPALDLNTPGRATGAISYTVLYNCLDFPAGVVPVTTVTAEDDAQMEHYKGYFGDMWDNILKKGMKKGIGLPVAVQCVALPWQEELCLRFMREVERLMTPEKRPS
Procedure, shortened: (§1)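 Brains from FAAH+/+ or FAAH-/- mice were homogenized in ice-cold 10 mM Tris with 1 mM EDTA and 0.3 mM ascorbic acid. Aliquots were incubated with 0.1 mM primary amine for 20 min at 37 °C with stirring. Reactions were stopped with cold acetone containing AM404-d4 internal standard, and conjugates were measured by LC-MS/MS. n = 5–7.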

[3] = Prodrug conversion in FAAH-/- mouse brain assessed as N-arachidonoyl conjugate level per g protein at 0.1 mM measured after 20 mins by LC-MS/MS analysis; format: ADME, tissue-based; details: in vitro, 100 µM; procedure, shortened: as §1
[4] = Prodrug conversion in FAAH+/+ mouse brain assessed as N-arachidonoyl conjugate level per g protein at 100 mg/kg, ip measured after 20 mins by LC-MS/MS analysis; format: ADME, organism-based; design: unit: pmol/g protein; details: in vivo
Procedure, shortened: (§2)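 FAAH+/+ and FAAH-/- mice (both sexes) received the primary amine i.p. in saline (sometimes with 5% DMSO). Brains were collected 20 min later, frozen, and homogenized in Tris/EDTA/ascorbate with 10 μM MAFP. N-arachidonoyl conjugates were quantified by positive-ion LC-MS/MS and normalized to protein.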

[5] = Prodrug conversion in FAAH-/- mouse brain assessed as N-arachidonoyl conjugate level per g protein at 100 mg/kg, ip measured after 20 mins by LC-MS/MS analysis; format: ADME, organism-based; design: unit: pmol/g protein; details: in vivo; procedure, shortened: as §2
Mus musculus [6] = experiment: Antinociceptive activity in ip dosed C57BL/6 mouse assessed as reduction in licking time during first phase treated for 10 mins and measured for 5 mins by formalin test; format: functional, organism-based; details: dose 25-100 mg/kg, time 15.0 min
Procedure, shortened: (§3)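 Male C57BL/6 mice, 8 weeks old, randomized in equal blocks (5–10 per group), observer blinded. The test amine or vehicle was given i.p. 10 min before intraplantar 2.5% formalin (25 μl/mouse). Time spent biting/licking the injected paw was recorded in phase I (0–5 min) and phase II (15–40 min). Mean ± SEM, n = 5–6.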

Mus musculus [7] = experiment: Antinociceptive activity in ip dosed C57BL/6 mouse assessed as reduction in licking time during second phase treated for 10 mins and measured for 15 to 40 mins by formalin test; format: functional, organism-based; details: dose 25-100 mg/kg, time 50.0 min; procedure, shortened: as §3
[8] = Effect on locomotor activity in C57BL/6 mouse assessed as change in latency to fall at 25 mg/kg, ip treated for 10 mins measured up to 60 mins by rotarod test; format: ADME, organism-based; details: in vivo, 1 h
Procedure, shortened: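 Male C57BL/6 mice were first trained on a rotarod at a constant 4 rpm in 1-min sessions. At various times after i.p. dosing, the drum was accelerated from 4 to 40 rpm over 5 min and the latency to fall was recorded.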

Mus musculus [9] = experiment: Antinociceptive activity in C57BL/6 mouse assessed as reduction in licking time during second phase at 25 mg/kg, ip treated for 10 mins and measured for 15 to 40 mins in presence of FAAH inhibitor URB937 by formalin test; format: functional, organism-based; details: time 50.0 min
Procedure, shortened: (§4)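 Male C57BL/6 mice, 8 weeks old. URB937 (5 μg in 5 μl) or capsazepine (10 μg in 5 μl) was given i.c.v. under brief isoflurane, 2 mm deep, 5 min before the i.p. test amine. Formalin 2.5% (25 μl) was injected intraplantar 10 min after dosing. Paw biting/licking time was scored in phase I (0–5 min) and phase II (15–40 min) by a blinded observer. Mean ± SEM, n = 8–14.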

Mus musculus [10] = experiment: Antinociceptive activity in C57BL/6 mouse assessed as reduction in licking time during second phase at 25 mg/kg, ip treated for 10 mins and measured for 15 to 40 mins in presence of TRPV1 antagonist capsazepine by formalin test; format: functional, organism-based; details: time 50.0 min; procedure, shortened: as §4
Mus musculus [11] = experiment: Antinociceptive activity in C57BL/6 mouse assessed as reduction in licking time during first phase at 25 mg/kg, ip treated for 10 mins and measured for 5 mins in presence of FAAH inhibitor URB937 by formalin test; format: functional, organism-based; details: time 15.0 min; procedure, shortened: as §4
Mus musculus [12] = experiment: Antinociceptive activity in C57BL/6 mouse assessed as reduction in licking time during first phase at 25 mg/kg, ip treated for 10 mins and measured for 5 mins in presence of TRPV1 antagonist capsazepine by formalin test; format: functional, organism-based; details: time 15.0 min; procedure, shortened: as §4
Mus musculus [13] = experiment: Antipyretic activity against LPS-induced C57BL/6 mouse model of hyperthermia assessed as reduction in body temperature at 25 mg/kg, ip measured after 48 mins; format: functional, organism-based
Procedure, shortened: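 Male C57BL/6 mice carried telemetry and recovered ≥1 week before use, housed at 29 °C ambient (near-thermoneutral). LPS 100 μg kg⁻¹ i.p. or saline was given, then drug or Ringer's acetate vehicle i.p. 3 h later. Core temperature was recorded continuously and analysed at the nadir time point. n = 4–9 per group.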

Mus musculus [14] = experiment: Antipyretic activity against LPS-induced C57BL/6 mouse model of hyperthermia assessed as PGE2 level in diencephalon at 25 mg/kg, ip measured after 40 mins by LC-MS/MS analysis relative to control; format: functional
Procedure, shortened: (§5)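 Male C57BL/6 mice got LPS (E. coli O111:B4, 100 μg kg⁻¹ i.p.) or saline, then 3 h later the drug i.p. in Ringer's acetate vehicle. Diencephalon was taken 40 min later and homogenized in Tris/EDTA/ascorbate with 10 μM MAFP and 100 μM ibuprofen. Prostanoids were quantified by negative-ion LC-MS/MS and expressed as % of LPS + vehicle. n = 6.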

Mus musculus [15] = experiment: Antipyretic activity against LPS-induced C57BL/6 mouse model of hyperthermia assessed as PGF2alpha level in diencephalon at 25 mg/kg, ip measured after 40 mins by LC-MS/MS analysis relative to control; format: functional; procedure, shortened: as §5
Mus musculus [16] = experiment: Antipyretic activity against LPS-induced C57BL/6 mouse model of hyperthermia assessed as 6-keto-PGF1alpha level in diencephalon at 25 mg/kg, ip measured after 40 mins by LC-MS/MS analysis relative to control; format: functional; procedure, shortened: as §5
Mus musculus [17] = experiment: Antipyretic activity against LPS-induced C57BL/6 mouse model of hyperthermia assessed as TXB2 level in diencephalon at 25 mg/kg, ip measured after 40 mins by LC-MS/MS analysis relative to control; format: functional; procedure, shortened: as §5
[18] = Hepatotoxicity in C57BL/6 mouse assessed as change in ALT level at 300 mg/kg, ip measured after 12 hrs; format: toxicity, organism-based; details: in vivo
Procedure, shortened: (§6)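 Male C57BL/6 mice (8 weeks) were fasted 12–16 h, then given 300 mg kg⁻¹ i.p. in saline. At 12 h, blood was taken for serum ALT/AST (automated analyser). The left medial liver lobe was fixed in 4% formaldehyde, cryosectioned at 10 μm and stained with H&E. The ALT/AST ratio was tested against 1. Mean ± SEM, n = 6–7.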

[19] = Hepatotoxicity in C57BL/6 mouse assessed as centrilobular necrosis at 300 mg/kg, ip measured after 12 hrs by H and E staining based microscopic analysis; format: toxicity, organism-based; details: in vivo; procedure, shortened: as §6
[20] = molecular target: T1, Transient receptor potential cation channel subfamily V member 1; experiment: Agonist activity at TRPV1 in rat isolated mesenteric arteries assessed as vasorelaxation of phenylephrine-induced contraction in presence of TRPV1 antagonist capsazepine; format: tissue-based, Artery
Procedure, shortened: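 Segments from male Wistar rats (200–250 g) were bathed in pH 7.4 physiological salt solution at 37 °C, gassed 95% O₂/5% CO₂, with indomethacin 10 μM and Nω-nitro-L-arginine 100 μM present. After phenylephrine precontraction, conjugate concentration–relaxation curves were run in the presence of capsazepine 3 μM. pEC₅₀ is the negative log molar concentration giving half-maximal relaxation; mean ± SEM, n = animals.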

T1 sequence (O35433 whole entry): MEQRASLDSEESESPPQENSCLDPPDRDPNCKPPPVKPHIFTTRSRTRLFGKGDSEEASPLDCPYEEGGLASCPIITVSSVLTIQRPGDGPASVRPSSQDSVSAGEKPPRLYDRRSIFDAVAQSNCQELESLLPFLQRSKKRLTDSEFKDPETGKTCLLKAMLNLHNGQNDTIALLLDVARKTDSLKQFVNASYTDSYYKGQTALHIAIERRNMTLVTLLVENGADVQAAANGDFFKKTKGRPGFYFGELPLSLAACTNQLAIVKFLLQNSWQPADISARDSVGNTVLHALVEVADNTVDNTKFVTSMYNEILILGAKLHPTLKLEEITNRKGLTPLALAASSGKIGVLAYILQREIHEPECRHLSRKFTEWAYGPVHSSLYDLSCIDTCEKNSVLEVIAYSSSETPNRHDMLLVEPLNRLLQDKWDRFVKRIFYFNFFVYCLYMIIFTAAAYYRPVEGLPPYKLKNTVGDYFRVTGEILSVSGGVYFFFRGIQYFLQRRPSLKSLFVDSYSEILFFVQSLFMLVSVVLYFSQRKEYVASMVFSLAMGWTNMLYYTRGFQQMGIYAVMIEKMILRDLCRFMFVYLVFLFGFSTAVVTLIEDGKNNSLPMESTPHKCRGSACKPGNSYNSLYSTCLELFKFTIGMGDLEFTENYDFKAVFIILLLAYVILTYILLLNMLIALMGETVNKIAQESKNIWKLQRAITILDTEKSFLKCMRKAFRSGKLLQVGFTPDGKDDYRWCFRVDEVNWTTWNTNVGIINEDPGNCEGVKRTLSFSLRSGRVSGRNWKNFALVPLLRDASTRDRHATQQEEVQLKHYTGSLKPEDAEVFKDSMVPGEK

SMILES | pEC50 [1] | Drug metabolism [2] | Drug metabolism [3] | Drug metabolism [4] | Drug metabolism [5] | pEC50 [20] | also measured
CCCCC/C=C\C/C=C\C/C=C\C/C=C\CCCC(=O)NCc1ccc(O)c(OC)c1 | 9.30 |  |  |  |  |  | 
Nc1ccc2[nH]ncc2c1 |  | 12 nmol/g | 0.09 nmol/g | 1731 pmol | 161 pmol |  | Activity (Mus musculus [6]): Dose-dependent effect; Activity (Mus musculus [7]): Dose-dependent effect; Activity [8]: Non-Toxic; Activity (Mus musculus [9]): inactive; Activity (Mus musculus [10]): inactive; Activity (Mus musculus [11]): Active; Activity (Mus musculus [12]): Active; Activity (Mus musculus [13]): Active; Activity (Mus musculus [14]): 96%; Activity (Mus musculus [15]): 100%; Activity (Mus musculus [16]): 99%; Activity (Mus musculus [17]): 91%; Activity [18]: Non-Toxic; Activity [19]: Non-Toxic
COc1cc(N)ccc1O |  | 0.54 nmol/g | 0.005 nmol/g | 82 pmol | 190 pmol |  | 
CCCCC/C=C\C/C=C\C/C=C\C/C=C\CCCC(=O)Nc1ccc2[nH]ncc2c1 | 7.90 |  |  |  |  | 6.40 | 
CCCCC/C=C\C/C=C\C/C=C\C/C=C\CCCC(=O)NCc1ccc2[nH]ncc2c1 | 8.40 |  |  |  |  | 6.80 | 
CCCCC/C=C\C/C=C\C/C=C\C/C=C\CCCC(=O)Nc1ccc(O)cc1 | 7.30 |  |  |  |  |  | 
